From ChEMBL document CHEMBL4819106, “Aminopyrazole based CDK9 PROTAC sensitizes pancreatic cancer cells to venetoclax” (Bioorg Med Chem Lett, 2021)
The source made the active and inactive calls. The calls are words filed in the database; no cut-off is given here.

Key:
[1] = target: T1, Cyclin-dependent kinase 5 (Homo sapiens, UniProt Q00535); experiment: Inhibition of CDK5 (unknown origin)
[2] = target: T2, Protein cereblon/Cyclin-dependent kinase 1 (Homo sapiens) (UniProt P06493+Q96SW2); experiment: Protac activity at CDK1/CRBN in human HEK293 cells assessed as degradation of CDK1 at 1 uM incubated for 24 hrs in presence of MG132 by Western blot analysis; type: cell-based
Method in brief: (§1)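 HEK293 cells co-treated for 24 h with degrader and increasing concentrations of proteasome inhibitor MG132; lysates examined by western blot.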

[3] = target: T3, Protein cereblon/Cyclin-dependent kinase 9 (Homo sapiens, UniProt P50750+Q96SW2); experiment: Protac activity at CDK9/CRBN in human HEK293 cells assessed as degradation of CDK9 by Western blot analysis; type: cell-based; details: TDE = time-dependent effect
Target sequence in this assay (P50750 whole entry, looked up): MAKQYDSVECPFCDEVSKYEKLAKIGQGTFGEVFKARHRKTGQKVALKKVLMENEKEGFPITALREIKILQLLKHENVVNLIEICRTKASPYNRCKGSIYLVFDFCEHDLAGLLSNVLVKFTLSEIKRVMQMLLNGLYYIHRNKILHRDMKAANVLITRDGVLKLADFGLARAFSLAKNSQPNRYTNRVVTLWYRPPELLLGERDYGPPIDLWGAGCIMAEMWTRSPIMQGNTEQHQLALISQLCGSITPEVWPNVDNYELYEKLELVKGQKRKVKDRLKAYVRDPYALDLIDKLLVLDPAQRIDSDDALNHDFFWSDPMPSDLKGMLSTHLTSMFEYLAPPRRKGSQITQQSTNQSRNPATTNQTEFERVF
Target sequence in this assay (Q96SW2 whole entry, looked up): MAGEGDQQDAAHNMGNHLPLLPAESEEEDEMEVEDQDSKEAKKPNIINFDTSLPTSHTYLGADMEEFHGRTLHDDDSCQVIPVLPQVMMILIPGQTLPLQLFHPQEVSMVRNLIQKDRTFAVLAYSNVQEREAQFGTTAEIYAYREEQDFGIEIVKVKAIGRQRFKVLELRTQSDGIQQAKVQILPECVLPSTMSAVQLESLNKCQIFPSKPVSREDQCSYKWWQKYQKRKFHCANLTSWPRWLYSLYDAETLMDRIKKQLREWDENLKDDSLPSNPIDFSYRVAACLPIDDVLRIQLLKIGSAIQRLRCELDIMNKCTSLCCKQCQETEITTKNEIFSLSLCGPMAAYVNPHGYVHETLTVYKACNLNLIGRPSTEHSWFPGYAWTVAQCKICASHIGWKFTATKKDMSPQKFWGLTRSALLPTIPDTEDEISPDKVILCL

[4] = target: T4, Protein cereblon/Cyclin-dependent kinase 12 (Homo sapiens) (UniProt Q9NYV4+Q96SW2); experiment: Protac activity at CDK12/CRBN in human HEK293 cells assessed as degradation of CDK12 at 1 uM measured upto 24 hrs by Western blot analysis; type: cell-based; details: time hrs <=24
Method in brief: (§2)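 Time course in HEK293 cells at 1 μM degrader; lysates collected at indicated time points up to 24 h and probed by western blot for the various CDKs.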

[5] = target: T5, Protein cereblon/Cyclin-dependent kinase 2 (Homo sapiens) (UniProt P24941+Q96SW2); experiment: Protac activity at CDK2/CRBN in human HEK293 cells assessed as degradation of CDK2 at 1 uM measured upto 24 hrs by Western blot analysis; type: cell-based; details: time hrs <=24; method in brief: as §2
MIA PaCa-2 [6] = experiment: Antiproliferative activity against human MIA PaCa-2 cells assessed as sensitizing activity by measuring combination index at ED90 measured after 3 days in presence of ABT- 263 by Prestoblue assay; type: functional; details: time 3 day
Method in brief: (§3)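 MiaPaCa2 cells were treated for 3 days with the CDK9 degrader and a Bcl2-family inhibitor (ABT-263, ABT-199 or WEHI-539), singly and combined. Viability was read by PrestoBlue. Combination index values were calculated with CalcuSyn at effective doses ED50, ED75 and ED90.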

MIA PaCa-2 [7] = experiment: Antiproliferative activity against human MIA PaCa-2 cells assessed as sensitizing activity by measuring combination index at ED90 measured after 3 days in presence of WEHI-539 by Prestoblue assay; type: functional; details: time 3 day; method in brief: as §3
[8] = target: T6, Protein cereblon/Cyclin-dependent kinase 8 (Homo sapiens) (UniProt P49336+Q96SW2); experiment: Protac activity at CDK8/CRBN in human HEK293 cells assessed as degradation of CDK8 at 1 uM measured upto 24 hrs by Western blot analysis; type: cell-based; details: time hrs <=24; method in brief: as §2
[9] = target: Cyclin-dependent kinase 7 (Homo sapiens) (UniProt P50613); experiment: Inhibition of CDK7 in human HEK293 cells assessed as reduction in CDK7 level at 10 uM incubated for 24 hrs in presence of flavopiridol by Western blot analysis; type: cell-based
[10] = target: T7, Protein cereblon/Cyclin-dependent kinase 7 (Homo sapiens) (UniProt P50613+Q96SW2); experiment: Protac activity at CDK7/CRBN in human HEK293 cells assessed as degradation of CDK7 at 1 uM measured upto 24 hrs by Western blot analysis; type: cell-based; details: time hrs <=24; method in brief: as §2
[11] = target: T8, Protein cereblon/Cyclin-dependent kinase 5 (Homo sapiens) (UniProt Q00535+Q96SW2); experiment: Protac activity at CDK5/CRBN in human HEK293 cells assessed as degradation of CDK5 at 1 uM measured upto 24 hrs by Western blot analysis; type: cell-based; details: time hrs <=24; method in brief: as §2
[12] = target: T6, Protein cereblon/Cyclin-dependent kinase 8 (Homo sapiens); experiment: Protac activity at CDK8/CRBN in human HEK293 cells assessed as degradation of CDK8 at 0.01 to 10 uM incubated for 24 hrs by Western blot analysis; type: cell-based; details: dose 0.01-10 µM
[13] = target: T4, Protein cereblon/Cyclin-dependent kinase 12 (Homo sapiens); experiment: Protac activity at CDK12/CRBN in human HEK293 cells assessed as degradation of CDK12 at 0.01 to 10 uM incubated for 24 hrs by Western blot analysis; type: cell-based; details: dose 0.01-10 µM
[14] = target: T3, Protein cereblon/Cyclin-dependent kinase 9; experiment: Protac activity at CDK9/CRBN in human HEK293 cells assessed as degradation of CDK9 at 1 uM measured up to 24 hrs by Western blot analysis; type: cell-based; details: time hrs <=24; method in brief: as §2
Target sequence in this assay (P50750 whole entry, looked up): as the sequence (P50750 whole entry, looked up) above
Target sequence in this assay (Q96SW2 whole entry, looked up): as the sequence (Q96SW2 whole entry, looked up) above

MIA PaCa-2 [15] = experiment: Antiproliferative activity against human MIA PaCa-2 cells assessed as sensitizing activity by measuring combination index at ED50 measured after 3 days in presence of WEHI-539 by Prestoblue assay; type: functional; details: time 3 day; method in brief: as §3
[16] = target: T9, Protein cereblon/Cyclin-dependent kinase 4 (Homo sapiens) (UniProt P11802+Q96SW2); experiment: Protac activity at CDK4/CRBN in human HEK293 cells assessed as degradation of CDK4 at 1 uM measured upto 24 hrs by Western blot analysis; type: cell-based; details: time hrs <=24; method in brief: as §2
[17] = target: T3, Protein cereblon/Cyclin-dependent kinase 9; experiment: Protac activity at CDK9/CRBN in human HEK293 cells assessed as degradation of CDK9 at 1 uM incubated for 24 hrs in presence of pomalidomide by Western blot analysis; type: cell-based
Method in brief: (§4)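 Competition in HEK293 cells: 10 μM pomalidomide (CRBN ligand) alone or combined with 1 μM degrader for 24 h; lysates analysed by western blot.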
Target sequence in this assay (P50750 whole entry, looked up): as the sequence (P50750 whole entry, looked up) above
Target sequence in this assay (Q96SW2 whole entry, looked up): as the sequence (Q96SW2 whole entry, looked up) above

MIA PaCa-2 [18] = experiment: Antiproliferative activity against human MIA PaCa-2 cells assessed as sensitizing activity by measuring combination index at ED50 measured after 3 days in presence of ABT- 199 by Prestoblue assay; type: functional; details: time 3 day; method in brief: as §3
[19] = target: T3, Protein cereblon/Cyclin-dependent kinase 9; experiment: Protac activity at CDK9/CRBN in human MIA PaCa-2 cells assessed as degradation of CDK9; type: cell-based
Target sequence in this assay (P50750 whole entry, looked up): as the sequence (P50750 whole entry, looked up) above
Target sequence in this assay (Q96SW2 whole entry, looked up): as the sequence (Q96SW2 whole entry, looked up) above

[20] = target: T7, Protein cereblon/Cyclin-dependent kinase 7 (Homo sapiens); experiment: Protac activity at CDK7/CRBN in human HEK293 cells assessed as degradation of CDK7 at 0.01 to 10 uM incubated for 24 hrs by Western blot analysis; type: cell-based; details: dose 0.01-10 µM
[21] = target: T3, Protein cereblon/Cyclin-dependent kinase 9; experiment: Protac activity at CDK9/CRBN in human SUIT-2 cells assessed as degradation of CDK9; type: cell-based
Target sequence in this assay (P50750 whole entry, looked up): as the sequence (P50750 whole entry, looked up) above
Target sequence in this assay (Q96SW2 whole entry, looked up): as the sequence (Q96SW2 whole entry, looked up) above

[22] = target: CDK9/Cyclin K (Homo sapiens) (UniProt P50750+O75909); experiment: Protac activity at Cyclin K/CRBN in human HEK293 cells assessed as degradation of cyclin K at 0.01 to 10 uM incubated for 24 hrs by Western blot analysis; type: cell-based; details: dose 0.01-10 µM
[23] = target: T3, Protein cereblon/Cyclin-dependent kinase 9; experiment: Protac activity at CDK9/CRBN in human HEK293 cells assessed as degradation of CDK9 incubated for 24 hrs by Western blot analysis; type: cell-based
Method in brief: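 HEK293 cells were treated with increasing concentrations (0.01–10 μM) for 24 hr. Lysates were analysed by western blot for CDK9 degradation.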

[24] = target: T4, Protein cereblon/Cyclin-dependent kinase 12 (Homo sapiens); experiment: Protac activity at CDK12/CRBN in human HEK293 cells assessed as degradation of CDK12 at 1 uM incubated for 24 hrs in presence of MG132 by Western blot analysis; type: cell-based; method in brief: as §1
MIA PaCa-2 [25] = experiment: Antiproliferative activity against human MIA PaCa-2 cells assessed as sensitizing activity by measuring combination index at ED90 measured after 3 days in presence of ABT- 199 by Prestoblue assay; type: functional; details: time 3 day; method in brief: as §3
MIA PaCa-2 [26] = experiment: Antiproliferative activity against human MIA PaCa-2 cells assessed as sensitizing activity by measuring combination index at ED75 measured after 3 days in presence of ABT- 199 by Prestoblue assay; type: functional; details: time 3 day; method in brief: as §3
[27] = target: T10, Cyclin-dependent kinase 9 (Homo sapiens, UniProt P50750); experiment: Inhibition of CDK9 (unknown origin)
[28] = target: T11, Protein cereblon/Cyclin-dependent kinase 6 (Homo sapiens) (UniProt Q00534+Q96SW2); experiment: Protac activity at CDK6/CRBN in human HEK293 cells assessed as degradation of CDK6 at 1 uM measured upto 24 hrs by Western blot analysis; type: cell-based; details: time hrs <=24; method in brief: as §2
MIA PaCa-2 [29] = experiment: Antiproliferative activity against human MIA PaCa-2 cells assessed as sensitizing activity by measuring combination index at ED75 measured after 3 days in presence of ABT- 263 by Prestoblue assay; type: functional; details: time 3 day; method in brief: as §3
[30] = target: T12, Cyclin-dependent kinase 2 (Homo sapiens, UniProt P24941)
[31] = target: T8, Protein cereblon/Cyclin-dependent kinase 5 (Homo sapiens); experiment: Protac activity at CDK5/CRBN in human HEK293 cells assessed as degradation of CDK5 at 0.01 to 10 uM incubated for 24 hrs by Western blot analysis; type: cell-based; details: dose 0.01-10 µM
[32] = target: T3, Protein cereblon/Cyclin-dependent kinase 9; experiment: Protac activity at CDK9/CRBN in human HEK293 cells assessed as degradation of CDK9 at 1 uM incubated for 24 hrs by Western blot analysis relative to control; type: cell-based
Target sequence in this assay (P50750 whole entry, looked up): as the sequence (P50750 whole entry, looked up) above
Target sequence in this assay (Q96SW2 whole entry, looked up): as the sequence (Q96SW2 whole entry, looked up) above

[33] = target: T10, Cyclin-dependent kinase 9; experiment: Inhibition of CDK9 in human HEK293 cells assessed as reduction in CDK9 level at 1 uM incubated for 8 hrs in presence of flavopiridol by Western blot analysis
[34] = target: T5, Protein cereblon/Cyclin-dependent kinase 2 (Homo sapiens); experiment: Protac activity at CDK2/CRBN in human HEK293 cells assessed as degradation of CDK2 at 0.01 to 10 uM incubated for 24 hrs by Western blot analysis; type: cell-based; details: dose 0.01-10 µM
[35] = target: T10, Cyclin-dependent kinase 9; experiment: Binding affinity to CDK9 (unknown origin)
[36] = target: T9, Protein cereblon/Cyclin-dependent kinase 4 (Homo sapiens); experiment: Protac activity at CDK4/CRBN in human HEK293 cells assessed as degradation of CDK4 at 0.01 to 10 uM incubated for 24 hrs by Western blot analysis; type: cell-based; details: dose 0.01-10 µM
[37] = target: T1, Cyclin-dependent kinase 5; experiment: Binding affinity to CDK5 (unknown origin)
[38] = target: T12, Cyclin-dependent kinase 2; remark: listed apart in the source
[39] = target: T11, Protein cereblon/Cyclin-dependent kinase 6 (Homo sapiens); experiment: Protac activity at CDK6/CRBN in human HEK293 cells assessed as degradation of CDK6 at 0.01 to 10 uM incubated for 24 hrs by Western blot analysis; type: cell-based; details: dose 0.01-10 µM
[40] = target: T2, Protein cereblon/Cyclin-dependent kinase 1 (Homo sapiens); experiment: Protac activity at CDK1/CRBN in human HEK293 cells assessed as degradation of CDK1 at 0.01 to 10 uM incubated for 24 hrs by Western blot analysis; type: cell-based; details: dose 0.01-10 µM
MIA PaCa-2 [41] = experiment: Antiproliferative activity against human MIA PaCa-2 cells assessed as sensitizing activity by measuring combination index at ED75 measured after 3 days in presence of WEHI-539 by Prestoblue assay; type: functional; details: time 3 day; method in brief: as §3
[42] = target: T7, Protein cereblon/Cyclin-dependent kinase 7 (Homo sapiens); experiment: Protac activity at CDK7/CRBN in human HEK293 cells assessed as degradation of CDK7 at 10 uM incubated for 24 hrs in presence of pomalidomide by Western blot analysis; type: cell-based; method in brief: as §4
[43] = target: T2, Protein cereblon/Cyclin-dependent kinase 1 (Homo sapiens); experiment: Protac activity at CDK1/CRBN in human HEK293 cells assessed as degradation of CDK1 at 1 uM measured upto 24 hrs by Western blot analysis; type: cell-based; details: time hrs <=24; method in brief: as §2
MIA PaCa-2 [44] = experiment: Antiproliferative activity against human MIA PaCa-2 cells assessed as sensitizing activity by measuring combination index at ED50 measured after 3 days in presence of ABT- 263 by Prestoblue assay; type: functional; details: time 3 day; method in brief: as §3
[45] = target: T3, Protein cereblon/Cyclin-dependent kinase 9; experiment: Protac activity at CDK9/CRBN in human HEK293 cells assessed as degradation of CDK9 at 1 uM incubated for 24 hrs in presence of MG132 by Western blot analysis; type: cell-based; method in brief: as §1

T2 sequence (P06493 whole entry, looked up): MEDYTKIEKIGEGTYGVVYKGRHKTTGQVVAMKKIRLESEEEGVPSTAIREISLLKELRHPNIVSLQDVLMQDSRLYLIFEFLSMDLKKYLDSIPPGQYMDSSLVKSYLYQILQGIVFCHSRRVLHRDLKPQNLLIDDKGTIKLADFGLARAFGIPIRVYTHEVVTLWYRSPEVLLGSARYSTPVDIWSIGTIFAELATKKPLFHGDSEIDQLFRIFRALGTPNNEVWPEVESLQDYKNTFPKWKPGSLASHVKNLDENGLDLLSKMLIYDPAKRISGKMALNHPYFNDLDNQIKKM
T2 sequence (Q96SW2 whole entry, looked up): as the sequence (Q96SW2 whole entry, looked up) above
T7 sequence (P50613 whole entry, looked up): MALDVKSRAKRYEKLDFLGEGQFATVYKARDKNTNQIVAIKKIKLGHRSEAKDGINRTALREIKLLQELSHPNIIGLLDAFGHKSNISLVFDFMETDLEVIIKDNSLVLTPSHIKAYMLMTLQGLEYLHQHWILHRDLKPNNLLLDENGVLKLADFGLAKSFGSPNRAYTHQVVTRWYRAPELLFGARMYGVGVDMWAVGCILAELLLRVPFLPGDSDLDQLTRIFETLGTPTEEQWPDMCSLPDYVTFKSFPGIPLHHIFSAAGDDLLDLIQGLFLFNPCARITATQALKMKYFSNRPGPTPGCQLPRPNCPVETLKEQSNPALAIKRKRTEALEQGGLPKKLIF
T7 sequence (Q96SW2 whole entry, looked up): as the sequence (Q96SW2 whole entry, looked up) above
T10 sequence (P50750 whole entry): as the sequence (P50750 whole entry, looked up) above
T1 sequence (Q00535 whole entry): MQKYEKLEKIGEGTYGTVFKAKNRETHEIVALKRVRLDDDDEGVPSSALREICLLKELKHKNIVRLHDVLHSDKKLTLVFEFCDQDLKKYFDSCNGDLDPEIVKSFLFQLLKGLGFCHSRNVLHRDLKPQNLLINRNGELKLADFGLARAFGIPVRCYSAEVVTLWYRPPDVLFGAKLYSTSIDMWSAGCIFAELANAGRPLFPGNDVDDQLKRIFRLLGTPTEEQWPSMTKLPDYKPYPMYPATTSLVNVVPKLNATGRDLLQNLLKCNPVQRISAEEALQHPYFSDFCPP
T8 sequence (Q00535 whole entry, looked up): as the sequence (Q00535 whole entry) above
T8 sequence (Q96SW2 whole entry, looked up): as the sequence (Q96SW2 whole entry, looked up) above
T9 sequence (P11802 2-303 limits assumed): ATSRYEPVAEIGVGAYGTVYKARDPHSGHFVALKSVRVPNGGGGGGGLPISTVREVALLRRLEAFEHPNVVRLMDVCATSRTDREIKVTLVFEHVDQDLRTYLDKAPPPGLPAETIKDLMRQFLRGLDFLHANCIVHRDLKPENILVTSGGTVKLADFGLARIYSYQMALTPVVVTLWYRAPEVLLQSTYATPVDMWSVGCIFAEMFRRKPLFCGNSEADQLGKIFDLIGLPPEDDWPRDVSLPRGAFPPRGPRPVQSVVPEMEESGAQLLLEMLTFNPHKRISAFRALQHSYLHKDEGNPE
T9 sequence (Q96SW2 whole entry partner): as the sequence (Q96SW2 whole entry, looked up) above

IC50 [1]: 7 nM
Activity [2]: inactive
Activity [3]: Tde
Activity [4]: inactive
Activity [5]: inactive
Activity [8]: inactive
Activity [9]: inactive
Activity [10]: inactive
Activity [11]: inactive
Activity [12]: inactive
Activity [13]: inactive
Activity [14]: Active
Activity [16]: inactive
Activity [17]: inactive
Activity [19]: Active
Activity [20]: inactive
Activity [21]: Active
Activity [22]: inactive
Activity [23]: Dose-Dependent Effect
DC50 [23]: 158 nM
Activity [24]: inactive
IC50 [27]: 530 nM
Activity [28]: inactive
Kd [30]: 385 nM
Activity [31]: inactive
Activity [32]: 100%
Activity [33]: inactive
Activity [34]: inactive
Kd [35]: 1050 nM
Activity [36]: inactive
Kd [37]: 815 nM
IC50 [38]: 155 nM
Activity [39]: inactive
Activity [40]: inactive
Activity [42]: inactive
Activity [43]: inactive
Activity [45]: inactive
SMILES: O=C(CCCOc1ccc(CC(=O)Nc2cc(C3CCC3)[nH]n2)cc1)NCCCCNc1cccc2c1C(=O)N(C1CCC(=O)NC1=O)C2=O (stereo unspecified)
CI (MIA PaCa-2 [6]): 0.1
CI (MIA PaCa-2 [7]): 0.35
CI (MIA PaCa-2 [15]): 1
CI (MIA PaCa-2 [18]): 0.02
CI (MIA PaCa-2 [25]): 0.001
CI (MIA PaCa-2 [26]): 0.001
CI (MIA PaCa-2 [29]): 0.12
CI (MIA PaCa-2 [41]): 0.6
CI (MIA PaCa-2 [44]): 0.16
